Assay results reported in publication PMC3150610 (Journal of medicinal chemistry, 2011).
One block for each compound: values may come before it.

What was measured:
human thrombin = human thrombin (Homo sapiens, UniProt P00734); test: Michaelis-Menten kinetics of Spectrozyme TH hydrolysis by thrombin; assay type: biochemical; conditions: for VMAX of Spectrozyme TH hydrolysis: pH 7.4
Procedure, shortened: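 Human α-thrombin (5–10 nM) with Spectrozyme TH at 10 to 600 μM, at fixed test compound levels of 0–30 μM. Run in 20 mM Tris-HCl, pH 7.4, at 37 °C. Initial rate taken from the linear rise in A405 while under 10% of substrate was consumed. Data fitted to the Michaelis-Menten equation for KM and VMAX.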

citrated human plasma [1] = test: Prothrombin time; conditions: thromboplastin initiator
Procedure, shortened: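 Test compound brought up in citrated human plasma and held 30 s at 37 °C. Pre-warmed thromboplastin (reconstituted per manufacturer, 37 °C) then added and clotting time read on a fibrometer in a one-stage assay. Deionized water served as the no-anticoagulant control. Run in duplicate. Quadratic trendline fit gave the concentration doubling PT.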

citrated human plasma [2] = test: Activated partial thromboplastin time; conditions: ellagic acid initiator
Procedure, shortened: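 Test compound in citrated human plasma with pre-warmed APTT reagent (0.2% ellagic acid), incubated 4 min. Clotting started with 25 mM CaCl2 at 37 °C and time to clot read on a fibrometer. One-stage recalcification format, each assay in duplicate. Clotting time versus concentration fitted to a quadratic trendline to get the concentration that doubles APTT.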

Human α-thrombin = Human α-thrombin (Homo sapiens, UniProt P00734); assay type: biochemical; conditions: for fold change in IC50 (weaker) relative to 12a: comparator 12a; for fold weaker thrombin inhibition of di-sulfated dimers: comparator not given

SMILES: COC(=O)c1c(C)oc2cc(OC)c(OCc3oc4cc(OC)c(OS(=O)(=O)[O-])cc4c3C(=O)OC)cc12.[Na+] [12b]
- concentration required to double PT (2×PT) (citrated human plasma [1]): 850 to 2100 µM

SMILES: CCOC(=O)c1c(C)oc2cc(OCC)c(OCc3oc4cc(OCC)c(OS(=O)(=O)[O-])cc4c3C(=O)OCC)cc12.[Na+] [12e]
- concentration required to double APTT (2×APTT) (citrated human plasma [2]): 355 to 1250 µM

SMILES: CCOC(=O)c1c(COc2cc3c(C(=O)OCC)c(CN4CCOCC4)oc3cc2OC)oc2cc(OC)c(OS(=O)(=O)[O-])cc12.[Na+] [compound 13]
- fold change in IC50 (weaker) relative to 12a (Human α-thrombin): 2.2 fold

SMILES: COc1cc2oc(C)c(C(=O)N3CCOCC3)c2cc1OCc1oc2cc(OC)c(OS(=O)(=O)[O-])cc2c1C(=O)N1CCOCC1.[Na+] [compound 14]
- fold loss of affinity from t-butyl ester dimer (Human α-thrombin; comparator printed as dimer 2c): more than 270 fold

SMILES: COc1cc2oc(C)c(C(=O)O)c2cc1OCc1oc2cc(OC)c(OS(=O)(=O)[O-])cc2c1C(=O)O.[Na+] [compound 15]
- fold change in IC50 (weaker) relative to 12a (Human α-thrombin): 6.2 fold

SMILES: CCOC(=O)c1c(C)oc2cc(OCc3oc4cc(OC)c(OS(=O)(=O)[O-])cc4c3C(=O)OCC)c(OS(=O)(=O)[O-])cc12.[Na+].[Na+] [compound 17]
- fold weaker thrombin inhibition of di-sulfated dimers (Human α-thrombin): 6–17 fold

SMILES: CCOC(=O)c1c(C)oc2cc(OC)c(OCc3oc4cc(OS(=O)(=O)[O-])c(OS(=O)(=O)[O-])cc4c3C(=O)OCC)cc12.[Na+].[Na+] [compound 18]
- fold weaker thrombin inhibition of di-sulfated dimers (Human α-thrombin): 6–17 fold

Continued, in another order:

- mechanism of thrombin inhibition (human thrombin; Michaelis-Menten kinetics): non-competitive, allosteric mechanism
- VMAX of Spectrozyme TH hydrolysis (human thrombin; in presence of 1.5 μM 12a): 97 ± 13 mAUmin^−1μM^−1
- VMAX of Spectrozyme TH hydrolysis (human thrombin; in presence of 3.0 μM 12a): 107 ± 14 mAUmin^−1μM^−1
- VMAX of Spectrozyme TH hydrolysis (human thrombin; in presence of 10.5 μM 12a): 73 ± 13 mAUmin^−1μM^−1
- VMAX of Spectrozyme TH hydrolysis (human thrombin; in presence of 30 μM 12a): 66 ± 6 mAUmin^−1μM^−1
- decrease in maximal velocity of reaction (human thrombin; upon approximately 50% saturation of the enzyme): ~ 34%
SMILES: CCOC(=O)c1c(C)oc2cc(OC)c(OCc3oc4cc(OC)c(OS(=O)(=O)[O-])cc4c3C(=O)OCC)cc12.[Na+] [12a]

- fold improvement of inhibition potency with lipophilicity of 3-ester (Human α-thrombin; across 12a, 12b, 12c): 8.2 fold
SMILES: COc1cc2oc(C)c(C(=O)OC(C)(C)C)c2cc1OCc1oc2cc(OC)c(OS(=O)(=O)[O-])cc2c1C(=O)OC(C)(C)C.[Na+] [12c]
- concentration required to double APTT (2×APTT) (citrated human plasma [2]): 355 to 1250 µM

- fold change in IC50 (weaker) relative to 12a (Human α-thrombin): 6.2 fold
SMILES: COCCOC(=O)c1c(C)oc2cc(OC)c(OCc3oc4cc(OC)c(OS(=O)(=O)[O-])cc4c3C(=O)OCCOC)cc12.[Na+] [12d]

- fold increase in potency, ethyl to isopropyl at 6-position (Human α-thrombin; 12f versus 12e): ~4 fold
SMILES: CCOC(=O)c1c(C)oc2cc(OC(C)C)c(OCc3oc4cc(OC(C)C)c(OS(=O)(=O)[O-])cc4c3C(=O)OCC)cc12.[Na+] [12f]
